# Screens as filed in PubChem BioAssay.
# Shown are actives, neighbours in structure and some others; about 2.6% of the full set was active somewhere.
# Vif inh: inhibitors of HIV Vif | HEK293T cells, Vif self-association by quenched fluorescence, imaging, 24 h | inhibition, % at 7.49 µM | 340,000 compounds, 0.35% hits | AID 602346; in the data active = inhibition above about 50%, passing the limit was not always enough; inconclusive = no clear call, values can overlap the other calls; inactive = below about 31%
# esBAF inh: inhibitors of esBAF chromatin remodeling in mouse ES cells; Bmi1-luciferase knock-in reporter, 24 h; 100% = twice the neutral-well signal; reporter increase, % at 12.5 µM; 350,000 compounds, 2% hits; AID 602393; in the data active = activation above about 40%; inconclusive = no clear call, values can overlap the other calls;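 note: 0% = median of the plate's neutral control wells and 100% = double that signal; a rise in the Bmi1 reporter signal indicates esBAF inhibition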
# Wnt bcat act: activators of Wnt/beta-catenin signaling | Wnt/beta-catenin reporter cell assay, activator, plate reader | activation, % at 9.35 µM | 300,000 compounds, 1.2% hits; in the data active = activation above about 30%, passing the limit was not always enough; inconclusive = no clear call, values can overlap the other calls;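 note: 0% = neutral control wells and 100% = positive control wells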
# MITF act: activators of MITF-driven TRPM1 promoter activity in SK-MEL-5 cells; SK-MEL-5 TRPM1-promoter luciferase, 24 h; % of positive control, neutral wells = 0; activation, % at 12.5 µM; 300,000 compounds, 0.75% hits; AID 588334;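 active = mean activation of at least 80% with every replicate also reaching 80%; inconclusive = mean reaches 80% but some replicate falls short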;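 note: 0% = neutral control wells and 100% = parthenolide positive control wells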
# XiGFP reactiv: reactivates the inactive X chromosome in mouse fibroblasts; XiGFP mouse fibroblasts, % GFP-positive cells imaging, 3 d; cells co-treated with 5-aza-dC sensitizer; scaled so ellipticine positive control = 100%; activation, % at 7.58 µM; 360,000 compounds, 0.055% hits;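 active = mean normalized replicate activation at least 10% and every replicate at or above 10%; inconclusive = only one of the two criteria met; inactive = mean below 10% and not all replicates reach 10%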;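 note: 0% = median of on-plate neutral control wells and 100% = ellipticine 6 µM median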
#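 System: XiGFP fibroblasts, SV40-immortalized. Medium: DMEM plus 5-aza-dC sensitizer. Doses: single point. Timing: 3 d treatment, 15 min room-temperature fixation. Control set: ellipticine 6 µM.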
# * hit, by the source's call; ? = inconclusive; · = no result shown.
SMILES,Vif inh,esBAF inh,Wnt bcat act,MITF act,XiGFP reactiv
N/C(=N\OC(=O)COc1ccc(Cl)cc1Br)c1ccncc1,-2.9,·,45.3*,92.0*,0.1
CCCCn1c(N)c(N(Cc2ccccc2OC)C(=O)CC2OC(=O)c3ccccc32)c(=O)[nH]c1=O (stereo not drawn),17.7,7.5,31.8*,4.7,0.1
COc1ccccc1-c1nc(-c2ccc(Br)cc2)no1,23.1,53.7*,·,76.2,·
C[C@@H]1CCCCO[C@H](CN(C)S(=O)(=O)c2cccs2)[C@H](C)CN([C@H](C)CO)C(=O)c2cc(NC(=O)Nc3ccc(F)cc3)ccc2O1,·,6.2,·,·,-0.8
Cc1noc(C)c1S(=O)(=O)Nc1ccc2c(c1)C(=O)N([C@@H](C)CO)C[C@@H](C)[C@H](CN(C)C(=O)Nc1ccc3c(c1)OCO3)OCCCC[C@@H](C)O2,·,-2.5,·,·,-0.5
CCOC(=O)Nc1ccc2c3c(cccc13)-c1ccccc1-2,22.0,45.8*,10.1,11.0,2.6
C[C@@H]1CCCCO[C@H](CN(C)C)[C@H](C)CN([C@@H](C)CO)C(=O)c2cc(N(C)C)ccc2O1,·,10.6,·,·,-0.2
COCC(=O)Nc1c(C(=O)Nc2ccc3c(c2)OCCO3)oc2ccccc12,-2.8,9.1,18.2,91.6*,0.1
COCC(=O)N1C[C@@H](C)[C@@H](OC)CN(C)C(=O)c2cc(NC(=O)c3cc(C)on3)ccc2OC[C@H]1C,·,-2.7,·,·,0.7
Cc1onc(-c2c(Cl)cccc2Cl)c1C(=O)N1C(C)CCCC1C (stereo not drawn),7.5,2.3,3.1,0.6,0.1
O=C(Nc1ccc2c(c1)Cc1ccccc1-2)c1ccco1,-1.9,6.9,48.2*,151.2*,·
O=C(N/N=C/c1ccccc1O)NC12CC3CC(CC(C3)C1)C2,·,15.2,19.4,136.0*,-0.1
Cc1ccc(S(=O)(=O)Nc2ccc3c(c2)C(=O)N([C@H](C)CO)C[C@H](C)[C@H](CN(C)C(=O)Cc2ccccc2)OCCCC[C@H](C)O3)cc1,·,3.0,·,·,0.3
O=C(CC(SCc1ccco1)c1ccc(O)cc1)c1cccs1 (stereo not drawn),·,71.0*,·,66.7,·
CCC(=O)N1[C@@H]2c3ccc(-c4ccccc4)c(=O)n3C[C@@H]2[C@@H](CO)[C@@H]1C(=O)N(C)C,·,1.2,·,·,0.5
O=C(OCc1ccccc1)c1ccccc1,11.1,14.1,-0.3,·,·
CC(C)Cc1cc(C(=O)Nc2cccnc2)no1,-8.3,56.8*,20.0,·,0.0
Fc1ccc2nc(N3CCCC3)sc2c1,5.4,?,-0.3,156.0*,0.2
N#Cc1nc(-c2ccc(Cl)cc2)oc1NCc1ccco1,-3.9,52.4*,38.4*,70.1,·
CC1CCCC(C)N1C(=O)c1cc(-c2ccc3c(c2)OCO3)on1 (stereo not drawn),0.8,56.4*,0.7,94.8*,0.4
CCC(C)Sc1nnc(NC(=O)c2ccco2)s1 (stereo not drawn),8.7,50.4*,24.4,·,0.2
CO[C@H]1CC[C@H]2CCOc3c(C#N)cccc3C(=O)N(C)C[C@H](C)C(=O)N(C)C[C@H]1O2,·,-0.4,·,·,0.0
CC1=C(C(=O)OCc2ccccc2)C(c2ccc(Br)cc2)NC(=O)N1CCCCCC(=O)O (stereo not drawn),0.7,90.5*,45.7*,62.7,0.1
Cn1c(NCc2cccnc2)nc2cc(-c3cccc(C(F)(F)F)c3)sc2c1=O,4.8,4.9,-2.1,·,-0.1
C/C=C/c1ccc([C@H]2[C@@H](CN(C)C(=O)CC)N(C(=O)C3CC3)[C@H]2CO)cc1,·,·,·,·,0.1
SMILES,Vif inh,esBAF inh,Wnt bcat act,MITF act,XiGFP reactiv
COc1ccc(-c2oc3ccccc3c(=O)c2OC(C)=O)cc1,0.4,74.9*,-4.5,46.2,0.0
CC(C)NC(=O)N(C)C[C@@H]1Oc2cc(C#CC(C)(C)O)ccc2S(=O)(=O)N([C@@H](C)CO)C[C@H]1C,·,-2.4,·,·,-0.7
Clc1ccc(-n2ncc3c(NCc4ccco4)ncnc32)cc1,-4.4,52.0*,59.9*,·,·
c1ccc(C2Nc3ccccc3-c3nc4ccccc4n32)cc1 (stereo not drawn),0.2,44.9*,37.3*,·,·
Cn1cc(CN2CCc3c([nH]c4ccccc34)C2C(C)(C)C)cn1 (stereo not drawn),86.4*,·,2.8,-16.6,0.6
CCOC(=O)c1oc2ccccc2c1CN1CC(C)OC(C)C1 (stereo not drawn),-1.4,-6.7,-2.2,-6.5,0.1
Cc1cc(C(=O)CN2C(=O)NC(CC(C)C)C2=O)c(C)n1-c1ccccc1F (stereo not drawn),-0.2,·,-1.1,-1.8,0.5
CC(C)Oc1ccc(C(=O)Nc2nc3ccccc3[nH]2)cc1,5.4,-88.6,-4.2,-80.8,0.2
C[C@@H]1CN([C@@H](C)CO)C(=O)c2cc(NS(C)(=O)=O)ccc2O[C@H]1CN(C)Cc1ccc2c(c1)OCO2,·,-3.1,·,·,0.0
Fc1cccc(/C=N/Nc2nc3ccccc3[nH]2)c1,·,·,12.2,·,0.1
O=C(Nc1ccc(N2CCOCC2)c(Cl)c1)c1ccccc1F,8.3,103.3*,·,?,·
Cc1ccc(C)c(OCc2cc(C(=O)N3CCNC(=O)C3)no2)c1,-3.5,2.9,3.7,13.1,0.1
Cc1ccc(S(=O)(=O)N(Cc2cc3cc4c(cc3[nH]c2=O)OCCO4)CC2CCCO2)cc1 (stereo not drawn),11.6,9.6,9.5,-11.8,·
CC(C)(C)C(=O)Nc1nc2cc3c(cc2s1)OCO3,-0.9,28.8,42.5*,?,0.0
CC(=O)Nc1ccc(S(=O)(=O)N2c3ccccc3C(C)=CC2(C)C)cc1,80.8*,·,-7.2,-31.2,0.2
COc1ccc2c3c(n(C)c2c1)[C@H](CO)N(CC1CCOCC1)CC31CN(C(=O)Nc2ccccc2)C1,·,·,·,·,0.4
COc1ccc(S(=O)(=O)N(C)C[C@@H]2OCCCC[C@@H](C)Oc3ccc(NC(=O)CCCN(C)C)cc3C(=O)N([C@H](C)CO)C[C@H]2C)cc1,·,3.0,·,·,0.2
COc1ccc2nc(NC(=O)CCNC(=O)c3ccco3)sc2c1,-1.4,45.0*,41.7*,109.7*,-0.1
CSCCC(NC(=O)c1ccco1)C(=O)NCC1CCCCC1 (stereo not drawn),11.2,7.4,4.7,-6.1,0.2
CO[C@H]1CN(C)C(=O)c2ccc(NC(=O)NC(C)C)cc2OC[C@@H](C)N(Cc2cncnc2)C[C@H]1C,·,-0.5,·,·,0.6
O=C(C[C@@H]1CC[C@@H](NC(=O)Nc2ccccc2F)[C@@H](CO)O1)NCc1ccc(-c2ccccc2)cc1,·,·,·,·,-0.6
CC(=O)c1c(C)[nH]c(C(=O)Nc2ccc(C)c(C)c2)c1C,-4.1,84.8*,55.4*,·,·
COc1ccc(-c2cc3nc(C)c(C)c(N4CCN(C(=O)c5ccoc5)CC4)n3n2)cc1,-7.7,3.7,-4.6,·,-0.1
Cc1ccc(NC(=O)CCc2c(C)nn(-c3ccc(N4CCCCC4)nn3)c2C)cc1,-3.3,37.7,12.8,31.4,0.0
CCOC(=O)c1cnc(SCC(C)C)nc1N,-0.7,52.5*,70.0*,109.1*,·
Nc1nnc(/C=C/c2ccccc2Cl)s1,?,·,54.8*,·,0.3
COc1ccc(C(=O)Nc2nc3ccccc3[nH]2)cc1S(=O)(=O)N1CCCC1,-4.2,45.2*,4.7,9.9,·
CC(C)NC(=O)N(C)C[C@H]1Oc2ccc(NC(=O)Nc3ccc(F)cc3)cc2CC(=O)N([C@H](C)CO)C[C@@H]1C,·,-4.0,·,·,0.2
